Tests used:
[1] = tested on: DU-145; experiment: Cytotoxicity against human DU145 cells after 48 hrs by SRB assay; type: functional, cell-based; details: Homo sapiens, DU-145, 48 h; for CC50: read-out: LC50 (the source's name)
Procedure, shortened: (§1)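 Cells grown in RPMI 1640 with 10% FBS and penicillin/streptomycin at 37 °C and 5% CO₂, trypsinized, then seeded at 5 × 10³/well. After 18 h drug-free attachment, samples in DMSO/EtOH/PBS (0.5:0.5:99) were added for 48 h continuous exposure. Cells were fixed with cold TCA (1 h, 4 °C) and stained with SRB (10 min). Tris-solubilized stain read at 490 nm. Triplicate wells, mean ± SD; GI₅₀ derived.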

[2] = Cytotoxicity against human IGROV cells after 48 hrs by SRB assay; type: functional; details: for CC50: read-out: LC50 (the source's name); procedure, shortened: as §1
[3] = Cytotoxicity against human IGROV-ET cells after 48 hrs by SRB assay; type: functional; details: for CC50: read-out: LC50 (the source's name); procedure, shortened: as §1
[4] = tested on: SK-BR-3; experiment: Cytotoxicity against human SKBR3 cells after 48 hrs by SRB assay; type: functional; details: SK-BR-3, 48 h; for CC50: read-out: LC50 (the source's name); procedure, shortened: as §1
[5] = tested on: SK-MEL-28; experiment: Cytotoxicity against human SK-MEL-28 cells after 48 hrs by SRB assay; type: functional, cell-based; details: Homo sapiens, SK-MEL-28, 48 h; for CC50: read-out: LC50 (the source's name); procedure, shortened: as §1
[6] = tested on: A549; experiment: Cytotoxicity against human A549 cells after 48 hrs by SRB assay; type: functional, cell-based; details: Homo sapiens, A549, 48 h; procedure, shortened: as §1
[7] = tested on: K562; experiment: Cytotoxicity against human K562 cells after 48 hrs by SRB assay; type: functional; details: K562, 48 h; for CC50: read-out: LC50 (the source's name); procedure, shortened: as §1
[8] = tested on: PANC-1; experiment: Cytotoxicity against human PANC1 cells after 48 hrs by SRB assay; type: functional; details: PANC-1, 48 h; for CC50: read-out: LC50 (the source's name); procedure, shortened: as §1
[9] = tested on: HT-29; experiment: Cytotoxicity against human HT29 cells after 48 hrs by SRB assay; type: functional, cell-based; details: Homo sapiens, HT-29, 48 h; for CC50: read-out: LC50 (the source's name); procedure, shortened: as §1
[10] = tested on: LoVo; experiment: Cytotoxicity against human LoVo cells after 48 hrs by SRB assay; type: functional; details: for CC50: read-out: LC50 (the source's name)
[11] = tested on: LoVo; experiment: Cytotoxicity against human doxorubicin resistant LoVo cells after 48 hrs by SRB assay; type: functional; details: for CC50: read-out: LC50 (the source's name); procedure, shortened: as §1
[12] = tested on: HeLa; experiment: Cytotoxicity against human HeLa cells after 48 hrs by SRB assay; type: functional; details: for CC50: read-out: LC50 (the source's name); procedure, shortened: as §1
[13] = Cytotoxicity against human HeLa-APL cells after 48 hrs by SRB assay; type: functional; procedure, shortened: as §1

| SMILES | GI50 ([1]; read-out: GI50) [nM] | CC50 [1] [nM] | GI50 [2] [nM] | GI50 ([2]; read-out: GI50) [nM] | CC50 [2] [nM] | GI50 [3] [nM] | CC50 [3] [nM] | CC50 [4] [nM] | GI50 ([5]; read-out: GI50) [nM] | CC50 [5] [nM] | LC50 [6] [nM] | CC50 [7] [nM] | CC50 [8] [nM] | CC50 [9] [nM] | GI50 [10] [nM] | TGI [10] [nM] | CC50 [10] [nM] | CC50 [11] [nM] | CC50 [12] [nM] | LC50 (concentration giving 50% net cell kill) [13] [nM] | other results |
| --- | --- | --- | --- | --- | --- | --- | --- | --- | --- | --- | --- | --- | --- | --- | --- | --- | --- | --- | --- | --- | --- |
| C/C=C1\NC(=O)[C@H](c2ccccc2)NC(=O)[C@@H](C(C)C)NC(=O)[C@@H]([C@H](C)CC)NC(=O)[C@H](NC(=O)[C@H](NC(=O)[C@H](CCCN)NC(=O)[C@H]2CCCN2C(=O)[C@H](NC(=O)[C@@H](NC(=O)[C@@H](NC(=O)[C@H](NC(=O)CCCC(C)C)C(C)C)[C@@H](C)O)C(C)C)C(C)C)[C@H](C)CC)[C@H](C)OC(=O)[C@H](C(C)C)NC1=O | 872 | 872 | 720 | 503 | 498 | 797 | 536 | 360 | 1110 | 1110 | 1090 | 1810 | 1660 | 416 | 417 | 533 | 341 | 333 | 903 | 912 | GI50 [1]: 872 nM; GI50 ([3]; read-out: GI50): 806 nM; TGI [4]: 386 nM; GI50 ([4]; read-out: GI50): 438 nM; TGI [5]: 1110 nM; TGI [6]: 1090 nM; GI50 ([6]; read-out: GI50): 1090 nM; GI50 [7]: 1810 nM; TGI [7]: 1810 nM; GI50 [8]: 1660 nM; TGI [8]: 1660 nM; GI50 [11]: 409 nM |
| C/C=C1\NC(=O)[C@H](Cc2ccccc2)NC(=O)[C@@H](C(C)C)NC(=O)[C@@H]([C@H](C)CC)NC(=O)[C@H](NC(=O)[C@H](NC(=O)[C@H](CCCNC(=O)C[C@](OC)(c2ccccc2)C(F)(F)F)NC(=O)[C@H]2CCCN2C(=O)[C@H](NC(=O)[C@@H](NC(=O)[C@@H](NC(=O)[C@H](NC(=O)CCCC(C)C)C(C)C)[C@@H](C)O)C(C)C)C(C)C)[C@H](C)CC)[C@H](C)OC(=O)[C@H](C(C)C)NC1=O | 886 | 812 | 313 | 245 | 442 | 397 | 479 | 158 | 1040 | 1040 | 1010 | 1690 | 1550 | 311 | 92.7 | 91.4 | 90.9 | 119 | 842 | 850 | GI50 [1]: 812 nM; GI50 ([3]; read-out: GI50): 344 nM; GI50 [4]: 95.8 nM; GI50 ([4]; read-out: GI50): 91.8 nM; TGI [5]: 1040 nM; TGI [6]: 1010 nM; GI50 ([6]; read-out: GI50): 1010 nM; GI50 [7]: 1110 nM; TGI [7]: 1690 nM; GI50 [8]: 1550 nM; TGI [8]: 1550 nM; GI50 [9]: 148 nM; TGI [9]: 147 nM; GI50 [12]: 537 nM; TGI [12]: 842 nM; GI50 [13]: 554 nM; TGI [13]: 615 nM |
| C/C=C1\NC(=O)[C@H](Cc2ccccc2)NC(=O)[C@@H](C(C)C)NC(=O)[C@@H]([C@H](C)CC)NC(=O)[C@H](NC(=O)[C@H](NC(=O)[C@H](CCCNC(=O)CCOCCOCCNC(=O)OCC2c3ccccc3-c3ccccc32)NC(=O)[C@H]2CCCN2C(=O)[C@H](NC(=O)[C@@H](NC(=O)[C@@H](NC(=O)[C@H](NC(=O)CCCC(C)C)C(C)C)[C@@H](C)O)C(C)C)C(C)C)[C@H](C)CC)[C@H](C)OC(=O)[C@H](C(C)C)NC1=O | 16.4 | 557 | 79.9 | 36.1 | 404 |  | 216 | 392 | 68.4 | 10.3 | 32 | 15.4 | 141 | 263 | 44.3 | 61.7 | 43.2 | 238 | 767 | 528 | TGI [1]: 15.7 nM; GI50 [4]: 53.4 nM; GI50 ([4]; read-out: GI50): 39.6 nM; GI50 [5]: 840 nM; GI50 [9]: 85.3 nM; TGI [9]: 117 nM; GI50 [11]: 199 nM; TGI [11]: 179 nM; GI50 [12]: 56.4 nM; TGI [12]: 119 nM; GI50 [13]: 53.8 nM; TGI [13]: 89.7 nM |
| C/C=C1\NC(=O)[C@H](Cc2ccc(OC)cc2)NC(=O)[C@@H](C(C)C)NC(=O)[C@@H]([C@H](C)CC)NC(=O)[C@H](NC(=O)[C@H](NC(=O)[C@H](CCCN)NC(=O)[C@H]2CCCN2C(=O)[C@H](NC(=O)[C@@H](NC(=O)[C@@H](NC(=O)[C@H](NC(=O)CC[C@@H](C)CC)C(C)C)[C@@H](C)O)C(C)C)C(C)C)[C@H](C)CC)[C@H](C)OC(=O)[C@H](C(C)C)NC1=O | 858 | 1060 | 502 | 442 | 581 | 384 | 465 | 824 | 1190 | 1280 | 6420 | 1890 | 1990 | 45.4 | 320 | 285 | 106 | 79.2 | 943 | 1220 | GI50 [1]: 947 nM; GI50 ([3]; read-out: GI50): 295 nM; TGI [4]: 284 nM; GI50 ([4]; read-out: GI50): 283 nM; TGI [5]: 1230 nM; GI50 [6]: 557 nM; GI50 ([6]; read-out: GI50): 526 nM; GI50 [8]: 3120 nM; TGI [8]: 4340 nM; GI50 [11]: 237 nM; TGI [11]: 214 nM; GI50 [12]: 766 nM; TGI [12]: 848 nM; GI50 [13]: 1010 nM; TGI [13]: 1160 nM |
| C/C=C1\NC(=O)[C@@H]2C[C@@H]3CCCC[C@@H]3N2C(=O)[C@@H](C(C)C)NC(=O)[C@@H]([C@H](C)CC)NC(=O)[C@H](NC(=O)[C@H](NC(=O)[C@H](CCCN)NC(=O)[C@H]2CCCN2C(=O)[C@H](NC(=O)[C@@H](NC(=O)[C@@H](NC(=O)[C@H](NC(=O)CC[C@@H](C)CC)C(C)C)[C@@H](C)O)C(C)C)C(C)C)[C@H](C)CC)[C@H](C)OC(=O)[C@H](C(C)C)NC1=O | 1460 | 1070 | 871 | 1820 | 582 | 827 | 507 | 138 | 1150 | 1120 | 1070 | 2670 | 2000 | 677 | 1210 | 1920 | 2420 | 527 | 1050 | 1000 | TGI [1]: 1250 nM; GI50 ([3]; read-out: GI50): 1590 nM; TGI [4]: 887 nM; GI50 ([4]; read-out: GI50): 700 nM; TGI [5]: 1140 nM; TGI [6]: 1250 nM; GI50 ([6]; read-out: GI50): 1460 nM; GI50 [7]: 4750 nM; TGI [7]: 4040 nM; GI50 [8]: 2580 nM; TGI [8]: 3670 nM; GI50 [11]: 358 nM; TGI [11]: 433 nM; GI50 [12]: 1560 nM; TGI [12]: 1270 nM; GI50 [13]: 1260 nM; TGI [13]: 1120 nM |
| C/C=C1\NC(=O)[C@H](Cc2cccs2)NC(=O)[C@@H](C(C)C)NC(=O)[C@@H]([C@H](C)CC)NC(=O)[C@H](NC(=O)[C@H](NC(=O)[C@H](CCCN)NC(=O)[C@H]2CCCN2C(=O)[C@H](NC(=O)[C@@H](NC(=O)[C@@H](NC(=O)[C@H](NC(=O)CC[C@@H](C)CC)C(C)C)[C@@H](C)O)C(C)C)C(C)C)[C@H](C)CC)[C@H](C)OC(=O)[C@H](C(C)C)NC1=O | 1380 | 1070 |  |  | 676 | 855 | 505 | 110 | 1580 | 1290 | 1210 | 2690 | 2010 | 657 | 751 | 1190 | 1930 | 393 | 1070 | 1130 | TGI [1]: 1210 nM; GI50 ([3]; read-out: GI50): 1710 nM; TGI [5]: 1430 nM; TGI [6]: 1450 nM; GI50 ([6]; read-out: GI50): 1760 nM; GI50 [7]: 4920 nM; TGI [7]: 4290 nM; GI50 [9]: 1290 nM; TGI [9]: 1020 nM; GI50 [11]: 390 nM; TGI [11]: 391 nM; GI50 [12]: 1590 nM; TGI [12]: 1290 nM; GI50 [13]: 1770 nM; TGI [13]: 1420 nM |

Reference: ChEMBL document CHEMBL1156597, “Structure-activity relationship of kahalalide F synthetic analogues” (J Med Chem, 2008)
